Results taken from ChEMBL document CHEMBL4359913, “Identification and characterization of benzo[d]oxazol-2(3H)-one derivatives as the first potent and selective small-molecule inhibitors of chromodomain protein CDYL” (Eur J Med Chem, 2019).
The source made the active and inactive calls. The rule behind the calls is not given here.

Tests used:
[1] = biological target: T1, Chromobox protein homolog 7 (Homo sapiens, UniProt O95931); test: Binding affinity to recombinant human N-terminal GST-tagged CBX7 (1 to 62 residues) expressed in Escherichia coli […] by SPR analysis
T1 sequence (O95931 whole entry): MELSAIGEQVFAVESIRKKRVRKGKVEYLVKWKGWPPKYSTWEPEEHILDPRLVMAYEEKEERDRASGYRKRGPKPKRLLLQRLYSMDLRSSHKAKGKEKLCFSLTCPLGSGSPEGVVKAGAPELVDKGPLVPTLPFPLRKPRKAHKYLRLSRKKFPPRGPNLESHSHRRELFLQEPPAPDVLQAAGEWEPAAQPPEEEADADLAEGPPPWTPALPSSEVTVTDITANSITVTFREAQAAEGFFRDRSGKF
Procedure, shortened: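 Chromodomain expressed with N-terminal GST tag in E. coli BL21 (IPTG 0.2 mM at OD600 0.6–0.8, 28 C for 6 h), GSTrap purified, tag cleaved by PreScission protease, amine-coupled to CM5 chip at pH 4.0–4.5 (5000–10000 RU). […] Mean ± SD of at least two replicates, each in duplicate.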

[2] = biological target: T2, Chromodomain Y-like protein (Homo sapiens) (UniProt Q9Y232); test: Inhibition of CDYL in human SH-SY5Y cells assessed as increase in BDNF mRNA expression incubated for 24 hrs by RT-qPCR analysis; assay type: cell-based
T2 sequence (whole entry): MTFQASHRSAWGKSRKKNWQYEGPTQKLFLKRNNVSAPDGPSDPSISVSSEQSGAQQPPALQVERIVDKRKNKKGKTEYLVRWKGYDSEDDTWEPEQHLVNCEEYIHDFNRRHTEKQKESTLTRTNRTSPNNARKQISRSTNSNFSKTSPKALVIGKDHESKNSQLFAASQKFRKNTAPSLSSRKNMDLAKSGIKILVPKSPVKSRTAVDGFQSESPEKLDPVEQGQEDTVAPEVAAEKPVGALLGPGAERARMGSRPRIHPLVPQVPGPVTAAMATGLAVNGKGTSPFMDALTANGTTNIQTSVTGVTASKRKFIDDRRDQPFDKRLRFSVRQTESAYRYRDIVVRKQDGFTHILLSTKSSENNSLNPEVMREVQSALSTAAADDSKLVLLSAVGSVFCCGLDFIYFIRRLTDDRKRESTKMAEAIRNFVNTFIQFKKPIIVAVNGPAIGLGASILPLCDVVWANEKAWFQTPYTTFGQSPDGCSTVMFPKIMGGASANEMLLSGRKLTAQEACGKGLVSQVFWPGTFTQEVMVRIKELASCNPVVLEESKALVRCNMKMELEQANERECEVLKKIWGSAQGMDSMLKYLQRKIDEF
Procedure, shortened: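 SH-SY5Y or HEK-293T cells grown in DMEM with 10% FBS and treated with compound for 24 h. mRNA quantified by SYBR green RT-qPCR after DNase treatment, 2^-ΔΔCt method with GAPDH as reference, relative to DMSO. Mean ± S.E.M. of triplicate experiments, Student's t-test.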

[3] = biological target: T2, Chromodomain Y-like protein (Homo sapiens); test: Inhibition of CDYL in human SH-SY5Y cells assessed as decrease in enrichment of H3K27me3 at VGF promoter site at 150 uM incubated for 24 hrs by ChIP-qPCR analysis; assay type: cell-based
Procedure, shortened: (§1)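 About 1×10^7 SH-SY5Y cells given 150 µM compound or DMSO for 24 h, fixed in 1% formaldehyde for 10 min. Chromatin immunoprecipitated overnight-style (12 h, 4 °C) with CDYL or H3K27me3 antibody, captured on Protein A/G beads, washed, decrosslinked at 65 °C. Promoter DNA quantified by qPCR, mean ± S.E.M. of triplicate experiments, Student's t-test.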

SH-SY5Y = test: Effect on enrichment of H3K27me3 at HOXA3 promoter site in human SH-SY5Y cells at 150 uM incubated for 24 hrs by ChIP-qPCR analysis; assay type: functional, cell-based; procedure, shortened: as §1
[4] = biological target: T3, Chromodomain Y-like protein (Mus musculus) (UniProt Q9WTK2); test: Inhibition of CDYL in C57BL/6 mouse hippocampal neurons as increase in BDNF mRNA expression at 150 uM incubated for 24 hrs by RT-qPCR analysis
T3 sequence (whole entry): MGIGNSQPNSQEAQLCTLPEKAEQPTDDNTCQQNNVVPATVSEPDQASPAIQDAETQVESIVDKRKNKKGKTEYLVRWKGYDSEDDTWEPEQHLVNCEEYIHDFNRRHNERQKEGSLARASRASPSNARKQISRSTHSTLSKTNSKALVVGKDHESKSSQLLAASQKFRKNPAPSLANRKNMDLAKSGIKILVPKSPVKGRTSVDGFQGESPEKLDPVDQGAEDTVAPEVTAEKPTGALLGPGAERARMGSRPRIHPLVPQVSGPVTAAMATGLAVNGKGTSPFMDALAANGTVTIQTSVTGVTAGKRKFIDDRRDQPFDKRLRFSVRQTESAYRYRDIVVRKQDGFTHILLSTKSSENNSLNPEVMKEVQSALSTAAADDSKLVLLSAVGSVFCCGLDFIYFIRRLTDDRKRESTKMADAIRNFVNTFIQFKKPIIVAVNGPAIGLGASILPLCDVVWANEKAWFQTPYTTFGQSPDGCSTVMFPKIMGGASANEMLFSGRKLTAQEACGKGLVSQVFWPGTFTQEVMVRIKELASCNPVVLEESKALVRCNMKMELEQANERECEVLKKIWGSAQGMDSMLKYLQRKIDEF
Procedure, shortened: (§2)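 Mouse cortical or hippocampal neurons, dissociated with trypsin and kept in Neurobasal/B27, treated with 150 µM compound for 24 h. mRNA measured by SYBR green RT-qPCR with the 2^-ΔΔCt method, GAPDH as reference, relative to DMSO. Mean ± S.E.M. of triplicate experiments, Student's t-test.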

[5] = biological target: T3, Chromodomain Y-like protein (Mus musculus); test: Inhibition of CDYL in C57BL/6 mouse cortical neurons as increase in MYT1 mRNA expression at 150 uM incubated for 24 hrs by RT-qPCR analysis; procedure, shortened: as §2
[6] = biological target: T3, Chromodomain Y-like protein (Mus musculus); test: Inhibition of CDYL in C57BL/6 mouse hippocampal neurons assessed as induction of dendritic branching at 150 uM incubated for 24 hrs by DAPI staining confocal microscopic method
Procedure, shortened: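 Mouse hippocampal or cortical neurons on poly-D-lysine given 150 µM compound or DMSO at DIV 5 for 24 h, then fixed in 4% PFA. Stained for MAP2 with DAPI nuclei and imaged by confocal microscopy. Dendrite crossings counted by Sholl analysis at 10 µm intervals. Mean ± S.E.M. of triplicates, Student's t-test.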

[7] = biological target: T2, Chromodomain Y-like protein (Homo sapiens); test: Binding affinity to CDYL in human SH-SY5Y cells assessed as reduction in protein degradation incubated for 4 mins at 55 degC for 4 mins by CETSA; assay type: cell-based
Procedure, shortened: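 Lysates of SH-SY5Y cells, freeze-thawed three times, incubated with compound at 0–500 µM at 55 °C for 4 min. Supernatant isolated by centrifugation and CDYL read by immunoblot with densitometry.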

O=C(Cn1c(=O)oc2ccccc21)N1CCC(N2CCCC2)CC1
Kd [1]: 16.2 µM | Activity [2]: Dose-dependent effect | inhibition [3]: Active | Activity (SH-SY5Y): inactive | Activity [4]: Active | Activity [5]: Active | Activity [6]: Active | inhibition [7]: Dose-dependent effect
